Experimental data reported in ChEMBL document CHEMBL1129729, “Orally active fibrinogen receptor antagonists. 2. Amidoximes as prodrugs of amidines” (J Med Chem, 1996).
pIC50: −log10 of the molar value.

Assays:
Homo sapiens [1] = species: Homo sapiens; assay: Inhibition of platelet aggregation of human platelet rich plasma(h-PRP) induced by adenosine 5-diphosphate (ADP).(oral activity in mice); assay type: functional; settings: read-out: ID50 (the source's name)
Procedure, shortened: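 Mice got about 100 mg/kg orally, suspended in 10% gelatin (particle <1 µm); one mouse was killed at 1 h and one at 3 h for plasma. Serial dilutions of plasma (100 µL) were mixed with 300 µL human PRP and aggregated with 10 µM ADP (final). Dose divided by the IC50 dilution factor gave ID50; 1 h and 3 h values pooled, mean ± SEM.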

[2] = target: Integrin alpha-IIb/beta-3 (Homo sapiens, UniProt P05106+P08514); assay: Inhibition of FG binding to alpha IIb beta-3 integrin; assay type: protein-complex assay
Procedure, shortened: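 Binding of fibrinogen to immobilized purified GP IIb-IIIa (αIIbβ3). IC50 was calculated by log-linear regression and is the mean of at least two independent experiments.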

Homo sapiens [3] = species: Homo sapiens; assay: Compound was tested for inhibition of platelet aggregation of human platelet rich plasma(h-PRP) induced by adenosine 5-diphosphate (ADP); assay type: functional
Procedure, shortened: (§1)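 ADP-induced aggregation of human platelet-rich plasma, measured in vitro. Plasma came from at least two donors. IC50 was read from the inhibition of aggregation.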

Homo sapiens [4] = species: Homo sapiens; assay: Inhibition of platelet aggregation in human platelet rich plasma(h-PRP) induced by adenosine 5-diphosphate (ADP); assay type: functional; procedure, shortened: as §1

Chain of Integrin alpha-IIb/beta-3 (P05106 27-788 limits assumed): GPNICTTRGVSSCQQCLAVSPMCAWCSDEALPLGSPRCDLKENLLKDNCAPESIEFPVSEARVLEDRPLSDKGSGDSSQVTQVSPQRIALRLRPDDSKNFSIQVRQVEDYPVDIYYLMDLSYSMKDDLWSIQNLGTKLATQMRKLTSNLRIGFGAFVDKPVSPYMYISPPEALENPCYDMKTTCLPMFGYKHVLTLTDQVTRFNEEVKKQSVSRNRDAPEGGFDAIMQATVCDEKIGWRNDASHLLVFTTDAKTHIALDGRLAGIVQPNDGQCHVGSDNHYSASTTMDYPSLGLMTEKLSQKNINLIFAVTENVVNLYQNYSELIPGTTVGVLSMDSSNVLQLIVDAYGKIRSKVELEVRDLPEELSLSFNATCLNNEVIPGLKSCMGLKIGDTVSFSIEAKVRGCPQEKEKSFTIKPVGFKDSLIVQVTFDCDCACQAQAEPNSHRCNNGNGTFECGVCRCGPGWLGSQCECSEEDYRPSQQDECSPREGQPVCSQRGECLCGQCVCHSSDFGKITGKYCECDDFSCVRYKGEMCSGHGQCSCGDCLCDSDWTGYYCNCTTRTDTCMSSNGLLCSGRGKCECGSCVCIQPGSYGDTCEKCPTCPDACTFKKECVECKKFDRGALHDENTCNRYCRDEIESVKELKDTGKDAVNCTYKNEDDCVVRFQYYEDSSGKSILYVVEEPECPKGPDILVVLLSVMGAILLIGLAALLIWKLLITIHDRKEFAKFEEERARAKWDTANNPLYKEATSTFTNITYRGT
Chain of Integrin alpha-IIb/beta-3 (P08514 32-887 limits assumed): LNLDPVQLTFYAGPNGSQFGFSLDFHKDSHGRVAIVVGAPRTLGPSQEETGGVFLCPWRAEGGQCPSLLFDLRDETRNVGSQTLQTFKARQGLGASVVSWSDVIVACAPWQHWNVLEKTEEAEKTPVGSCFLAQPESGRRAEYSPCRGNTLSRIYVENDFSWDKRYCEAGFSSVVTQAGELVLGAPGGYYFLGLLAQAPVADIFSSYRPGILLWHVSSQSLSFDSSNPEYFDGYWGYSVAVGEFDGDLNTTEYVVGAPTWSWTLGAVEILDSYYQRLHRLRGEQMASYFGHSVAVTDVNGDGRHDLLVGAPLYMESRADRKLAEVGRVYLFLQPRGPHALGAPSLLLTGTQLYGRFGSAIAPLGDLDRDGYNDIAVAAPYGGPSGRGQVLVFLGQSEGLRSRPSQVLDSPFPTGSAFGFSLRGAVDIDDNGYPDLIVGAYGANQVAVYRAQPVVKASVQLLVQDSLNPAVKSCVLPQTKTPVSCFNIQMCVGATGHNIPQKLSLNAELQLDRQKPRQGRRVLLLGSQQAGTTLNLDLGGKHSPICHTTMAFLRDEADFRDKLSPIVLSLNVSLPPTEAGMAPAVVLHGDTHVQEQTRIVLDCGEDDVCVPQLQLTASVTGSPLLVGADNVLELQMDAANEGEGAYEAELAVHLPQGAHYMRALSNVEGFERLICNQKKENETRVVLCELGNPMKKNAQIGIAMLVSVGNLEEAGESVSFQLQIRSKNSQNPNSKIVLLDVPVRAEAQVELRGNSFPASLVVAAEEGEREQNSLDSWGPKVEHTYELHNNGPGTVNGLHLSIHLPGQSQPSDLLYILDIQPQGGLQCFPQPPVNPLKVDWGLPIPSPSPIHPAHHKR
Chain of Integrin alpha-IIb/beta-3 (P08514 891-1039 limits assumed): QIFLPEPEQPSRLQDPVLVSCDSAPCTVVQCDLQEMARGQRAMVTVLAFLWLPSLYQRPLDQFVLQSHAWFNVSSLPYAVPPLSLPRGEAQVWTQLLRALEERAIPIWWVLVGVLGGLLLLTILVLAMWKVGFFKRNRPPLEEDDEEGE

SMILES | pIC50 [2] | pIC50 (Homo sapiens [3]) | pIC50 (Homo sapiens [4]) | ED50 (Homo sapiens [1])
CC(C)OC(=O)COc1ccc(C(=O)CN(C)C(=O)c2ccc(C(=N)N)cc2)cc1OCC(=O)OC(C)C | 6.05 | – | 6.46 | 11 mg/kg
CCOC(=O)NC(=N)c1ccc(C(=O)N(C)CC(=O)c2ccc(OCC(=O)OC(C)C)c(OCC(=O)OC(C)C)c2)cc1 | < 5.00 | – | < 4.00 | 1.4 mg/kg
CCOC(=O)COC1CCN(C(=O)[C@H](Cc2ccc(O)cc2)NC(=O)c2ccc(C(=N)NO)cc2)CC1 | < 5.00 | – | < 4.00 | 2.6 mg/kg
CC(C)OC(=O)OC(C)OC(=O)COC1CCN(C(=O)[C@H](C)NC(=O)c2ccc(C(=N)NO)cc2)CC1 (stereo not given in full) | < 5.00 | – | < 4.22 | 0.34 mg/kg
CCCCOC(=O)NC(=N)c1ccc(C(=O)N[C@@H](C)C(=O)N2CCC(OCC(=O)OCC)CC2)cc1 | < 5.00 | – | < 4.00 | 0.3 mg/kg
CCOC(=O)COC1CCN(C(=O)[C@H](Cc2ccc(O)cc2)NC(=O)c2ccc(C(N)=NC(=O)OCC)cc2)CC1 | < 5.10 | – | 4.40 | 1.4 mg/kg
CCOC(=O)NC(=N)c1ccc(C(=O)N[C@@H](Cc2ccc(OC(C)=O)cc2)C(=O)N2CCC(OCC(=O)OC(C)C)CC2)cc1 | < 5.00 | – | < 4.00 | 0.9 mg/kg
COC(=O)COc1ccc(C(=O)CN(C)C(=O)c2ccc(C(=N)NO)cc2)cc1OCC(=O)OC | < 5.00 | – | < 4.00 | 0.7 mg/kg

The next molecules have a higher pIC50 [2] than those just listed; values first:

pIC50 [2] | pIC50 (Homo sapiens [3]) | pIC50 (Homo sapiens [4]) | SMILES | ED50 (Homo sapiens [1])
6.23 | – | 4.86 | C[C@H](NC(=O)c1ccc(C(=N)NO)cc1)C(=O)N1CCC(OCC(=O)O)CC1 | 5.1 mg/kg
6.79 | – | 6.30 | CCOC(=O)COC1CCN(C(=O)[C@H](C)NC(=O)c2ccc(C(=N)N)cc2)CC1 | 1.8 mg/kg
7.05 | – | 5.71 | CCOC(=O)NC(=N)c1ccc(C(=O)N[C@@H](Cc2ccc(O)cc2)C(=O)N2CCC(OCC(=O)O)CC2)cc1 | 10.7 mg/kg
7.29 | – | 7.20 | CCOC(=O)COC1CCN(C(=O)[C@H](Cc2ccc(O)cc2)NC(=O)c2ccc(C(=N)N)cc2)CC1 | 6.9 mg/kg
8.72 | – | 7.42 | C[C@H](NC(=O)c1ccc(C(=N)N)cc1)C(=O)N1CCC(OCC(=O)O)CC1 [RO-44-3888] | 5.2 mg/kg
8.85 | 7.48 | – | N=C(N)c1ccc(C(=O)N[C@@H](Cc2ccc(O)cc2)C(=O)N2CCC(OCC(=O)O)CC2)cc1 [LAMIFIBAN] | 8.5 mg/kg
9.40 | – | 7.29 | CN(CC(=O)c1ccc(OCC(=O)O)c(OCC(=O)O)c1)C(=O)c1ccc(C(=N)N)cc1 | 11.2 mg/kg
